Reference: ChEMBL document CHEMBL5579803, “α-Amino bisphosphonate triazoles serve as GGDPS inhibitors” (Bioorg Med Chem Lett, 2024)
Activity calls are given as the source filed them.

Columns and labels:
[1] = biological target: T1, Geranylgeranyl pyrophosphate synthase (Homo sapiens) (UniProt O95749); test: Inhibition of GGDPS (unknown origin) using uRAP1a as substrate in RPMI-8226 cells assessed as disruption of geranylgeranylation by measuring unmodified Rap1a at […] incubated for 48 hrs by immunoblot analysis; format: cell-based; details: dose 0.25 µM
T1 sequence (whole entry): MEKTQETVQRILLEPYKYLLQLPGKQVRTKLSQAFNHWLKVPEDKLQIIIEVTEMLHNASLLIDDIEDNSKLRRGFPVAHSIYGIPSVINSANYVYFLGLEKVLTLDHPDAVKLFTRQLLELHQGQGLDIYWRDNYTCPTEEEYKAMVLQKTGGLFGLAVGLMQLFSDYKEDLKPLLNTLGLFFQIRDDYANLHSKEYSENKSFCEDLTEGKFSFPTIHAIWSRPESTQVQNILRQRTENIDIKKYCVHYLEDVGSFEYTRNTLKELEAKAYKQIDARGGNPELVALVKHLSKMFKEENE

[2] = biological target: T1, Geranylgeranyl pyrophosphate synthase (Homo sapiens); test: Inhibition of GGDPS (unknown origin) using uRAP1a as substrate in RPMI-8226 cells by measuring lowest effective concentration by measuring unmodified Rap1a by immunoblot based ELISA analysis; format: cell-based
How it was run: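 Lowest effective concentration in RPMI-8226 cells after 48 h exposure. It is defined as the lowest level giving both a visible unprenylated Rap1a band on immunoblot (β-tubulin loading control) and a statistically significant rise (p<0.05, t-test vs untreated cells) in intracellular lambda light chain by ELISA. Based on n=3 independent experiments.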

[3] = biological target: T2, Geranylgeranyl pyrophosphate synthase (Homo sapiens, UniProt O95749); test: Inhibition of GGDPS (unknown origin) using recombinant enzyme by enzyme assay
T2 sequence (O95749 whole entry): T1 sequence (whole entry)

[4] = biological target: T1, Geranylgeranyl pyrophosphate synthase (Homo sapiens); test: Inhibition of GGDPS (unknown origin) using uRAP1a as substrate in RPMI-8226 cells assessed as disruption of geranylgeranylation by measuring unmodified Rap1a at 0.5 uM incubated for 48 hrs by immunoblot analysis; format: cell-based
How it was run: (§1)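 RPMI-8226 myeloma cells exposed 48 h to varying test concentrations, with lovastatin (10 μM) as positive control. Lysates were immunoblotted with an antibody that recognises only unprenylated Rap1a, with β-tubulin as loading control. Gels are representative of three independent studies.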

[5] = biological target: T1, Geranylgeranyl pyrophosphate synthase (Homo sapiens); test: Inhibition of GGDPS (unknown origin) using uRAP1a as substrate in RPMI-8226 cells assessed as disruption of geranylgeranylation by measuring unmodified Rap1a at 10 uM incubated for 48 hrs by immunoblot analysis; format: cell-based; how it was run: as §1

Structure (SMILES) | inhibition [1] | MEC [2] [µM] | IC50 [3] [µM] | inhibition [4] | inhibition [5]
CC(C)=CCC/C(C)=C\Cn1cc(CC(N)(P(=O)(O)O)P(=O)(O)O)nn1 | Active | 0.25 | 0.27 | – | –
CC(C)=CCCC(C)=CCn1cc(CC(N)(P(=O)(O)O)P(=O)(O)O)nn1 | – | 0.5 | 3.76 | Active | –
CC(C)=CCC/C(C)=C/CCn1cc(CC(P(=O)(O)O)P(=O)(O)O)nn1 | – | 0.03 | – | – | –
CC(C)=CCC/C(C)=C/Cn1cc(CC(N)(P(=O)(O)O)P(=O)(O)O)nn1 | – | – | > 100 | – | inactive

Results, then the compound that gave them:

inhibition [1] | MEC [2] [µM] | IC50 [3] [µM] | inhibition [4] | inhibition [5] | Structure (SMILES)
– | 0.25 | 0.0494 | – | – | CC(C)=CCC/C(C)=C\CCn1cc(CC(N)(P(=O)(O)O)P(=O)(O)O)nn1
– | 1 | 0.0521 | – | – | CC(C)=CCC/C(C)=C/CCn1cc(CC(N)(P(=O)(O)O)P(=O)(O)O)nn1
